Measured values taken from ChEMBL document CHEMBL3822431, “Hydroxychalcone inhibitors of Streptococcus mutans glucosyl transferases and biofilms as potential anticaries agents” (Bioorg Med Chem Lett, 2016).

Assays:
[1] = target: T1, Glucosyltransferase-S (Streptococcus mutans serotype c (strain ATCC 700610 / UA159)) (UniProt P49331); assay: Inhibition of Wild-type Streptococcus mutans UA159 glucosyltransferase D by zymography
T1 sequence (whole entry): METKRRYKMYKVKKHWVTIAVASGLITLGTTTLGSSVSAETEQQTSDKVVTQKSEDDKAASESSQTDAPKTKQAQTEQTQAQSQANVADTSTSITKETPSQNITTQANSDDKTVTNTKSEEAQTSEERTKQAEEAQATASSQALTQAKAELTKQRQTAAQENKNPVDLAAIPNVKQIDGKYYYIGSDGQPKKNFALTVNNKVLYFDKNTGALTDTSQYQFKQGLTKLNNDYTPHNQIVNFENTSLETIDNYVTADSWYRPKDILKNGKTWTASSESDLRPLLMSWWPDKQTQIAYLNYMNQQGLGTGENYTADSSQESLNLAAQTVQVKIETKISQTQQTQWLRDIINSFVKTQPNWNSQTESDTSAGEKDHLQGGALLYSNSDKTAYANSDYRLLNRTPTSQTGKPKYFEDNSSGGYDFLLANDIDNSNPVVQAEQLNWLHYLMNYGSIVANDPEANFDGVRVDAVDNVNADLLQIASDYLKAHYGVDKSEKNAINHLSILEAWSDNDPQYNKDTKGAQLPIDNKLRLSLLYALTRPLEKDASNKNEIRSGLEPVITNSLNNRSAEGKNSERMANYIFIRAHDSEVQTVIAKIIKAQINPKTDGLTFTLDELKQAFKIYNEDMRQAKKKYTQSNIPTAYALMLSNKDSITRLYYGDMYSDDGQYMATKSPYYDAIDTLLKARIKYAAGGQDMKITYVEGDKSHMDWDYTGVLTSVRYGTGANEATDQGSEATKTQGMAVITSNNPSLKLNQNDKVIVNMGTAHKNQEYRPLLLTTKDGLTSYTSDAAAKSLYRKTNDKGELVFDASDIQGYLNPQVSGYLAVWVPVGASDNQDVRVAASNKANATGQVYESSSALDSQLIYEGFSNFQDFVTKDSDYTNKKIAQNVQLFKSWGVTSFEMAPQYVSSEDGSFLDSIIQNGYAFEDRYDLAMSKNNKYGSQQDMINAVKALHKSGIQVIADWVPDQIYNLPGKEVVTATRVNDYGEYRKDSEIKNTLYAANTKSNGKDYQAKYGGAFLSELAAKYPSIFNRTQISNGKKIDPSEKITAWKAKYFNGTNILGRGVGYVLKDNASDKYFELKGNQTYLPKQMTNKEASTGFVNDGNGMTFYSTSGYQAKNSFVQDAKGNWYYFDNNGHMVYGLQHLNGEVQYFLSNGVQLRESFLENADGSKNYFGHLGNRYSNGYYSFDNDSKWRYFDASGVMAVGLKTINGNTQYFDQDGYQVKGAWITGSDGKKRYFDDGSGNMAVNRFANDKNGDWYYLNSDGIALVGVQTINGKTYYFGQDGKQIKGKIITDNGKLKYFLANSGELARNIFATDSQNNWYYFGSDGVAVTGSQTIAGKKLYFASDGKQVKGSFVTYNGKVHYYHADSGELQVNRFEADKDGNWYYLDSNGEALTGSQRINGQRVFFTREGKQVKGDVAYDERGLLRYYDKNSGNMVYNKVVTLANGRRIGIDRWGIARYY
In short: (§1)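 S. mutans UA159 wild type co-incubated with compound at different concentrations; Gtfs concentrated from supernatants, separated by SDS-PAGE and assayed by zymography, glucan band intensity reflecting enzyme activity.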

[2] = target: T2, Glucosyltransferase-SI (Streptococcus mutans serotype c (strain ATCC 700610 / UA159)) (UniProt P13470); assay: Inhibition of Wild-type Streptococcus mutans UA159 glucosyltransferase C by zymography; in short: as §1
T2 sequence (whole entry): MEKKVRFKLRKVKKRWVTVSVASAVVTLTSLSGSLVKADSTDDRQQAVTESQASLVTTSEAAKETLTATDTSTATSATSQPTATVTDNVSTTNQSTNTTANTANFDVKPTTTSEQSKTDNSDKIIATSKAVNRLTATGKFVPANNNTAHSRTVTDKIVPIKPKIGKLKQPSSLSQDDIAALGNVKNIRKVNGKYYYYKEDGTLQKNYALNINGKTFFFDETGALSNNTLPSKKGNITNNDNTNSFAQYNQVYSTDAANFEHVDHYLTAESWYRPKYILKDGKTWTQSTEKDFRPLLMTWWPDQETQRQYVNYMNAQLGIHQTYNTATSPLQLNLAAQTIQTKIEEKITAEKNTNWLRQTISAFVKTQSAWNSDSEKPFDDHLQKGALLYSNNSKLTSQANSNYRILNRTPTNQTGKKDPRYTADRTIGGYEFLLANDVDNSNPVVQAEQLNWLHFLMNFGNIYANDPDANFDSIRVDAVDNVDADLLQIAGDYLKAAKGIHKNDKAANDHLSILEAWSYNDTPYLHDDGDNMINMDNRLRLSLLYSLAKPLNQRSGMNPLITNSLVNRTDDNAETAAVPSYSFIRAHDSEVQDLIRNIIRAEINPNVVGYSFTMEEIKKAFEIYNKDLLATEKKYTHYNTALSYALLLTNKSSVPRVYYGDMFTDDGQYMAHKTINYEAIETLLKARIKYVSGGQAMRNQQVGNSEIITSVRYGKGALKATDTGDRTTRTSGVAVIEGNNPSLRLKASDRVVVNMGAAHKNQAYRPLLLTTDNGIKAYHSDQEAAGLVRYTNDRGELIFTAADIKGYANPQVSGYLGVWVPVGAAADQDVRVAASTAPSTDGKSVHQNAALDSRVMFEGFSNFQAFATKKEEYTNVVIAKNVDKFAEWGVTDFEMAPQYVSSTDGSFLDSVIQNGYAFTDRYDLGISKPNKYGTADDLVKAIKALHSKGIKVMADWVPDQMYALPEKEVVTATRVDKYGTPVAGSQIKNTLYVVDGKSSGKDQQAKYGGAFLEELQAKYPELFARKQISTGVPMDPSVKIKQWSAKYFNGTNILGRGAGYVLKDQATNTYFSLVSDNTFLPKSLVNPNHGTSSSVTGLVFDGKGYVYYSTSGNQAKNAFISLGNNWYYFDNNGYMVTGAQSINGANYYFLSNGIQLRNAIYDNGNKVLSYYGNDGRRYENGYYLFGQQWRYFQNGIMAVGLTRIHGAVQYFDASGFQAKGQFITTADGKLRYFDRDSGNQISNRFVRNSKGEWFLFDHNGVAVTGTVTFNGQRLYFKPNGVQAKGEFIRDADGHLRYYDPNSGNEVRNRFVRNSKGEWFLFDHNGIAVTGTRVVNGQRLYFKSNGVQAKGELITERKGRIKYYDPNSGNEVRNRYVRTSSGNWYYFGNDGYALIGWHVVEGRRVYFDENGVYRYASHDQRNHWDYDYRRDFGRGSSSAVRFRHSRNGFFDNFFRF

[3] = system: Streptococcus mutans; assay: Growth inhibition of Streptococcus mutans UA159 after 16 hrs; type: organism-based; conditions: Streptococcus mutans, UA159, 16 h; read-out: IC50
In short: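 S. mutans UA159 co-incubated with compound at various concentrations; growth measured at OD470.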

SMILES | inhibition [1] | inhibition [2] | IC50 [3]
O=C(/C=C\c1ccc(O)cc1O)c1cccc(O)c1 | Dose-dependent effect | Dose-dependent effect | –
O=C(/C=C/c1ccc(O)cc1O)c1ccc(O)cc1 | – | – | 1.06 mM
